We go through three compounds from ChEMBL document CHEMBL1126642, “N-(1-methyl-5-indolyl)-N'-(3-pyridyl)urea hydrochloride: the first selective 5-HT1C receptor antagonist” (J Med Chem, 1993).

Assay [1] has as its target T1, 5-hydroxytryptamine receptor 2C (Rattus norvegicus) (UniProt P08909).
T1 sequence (whole entry): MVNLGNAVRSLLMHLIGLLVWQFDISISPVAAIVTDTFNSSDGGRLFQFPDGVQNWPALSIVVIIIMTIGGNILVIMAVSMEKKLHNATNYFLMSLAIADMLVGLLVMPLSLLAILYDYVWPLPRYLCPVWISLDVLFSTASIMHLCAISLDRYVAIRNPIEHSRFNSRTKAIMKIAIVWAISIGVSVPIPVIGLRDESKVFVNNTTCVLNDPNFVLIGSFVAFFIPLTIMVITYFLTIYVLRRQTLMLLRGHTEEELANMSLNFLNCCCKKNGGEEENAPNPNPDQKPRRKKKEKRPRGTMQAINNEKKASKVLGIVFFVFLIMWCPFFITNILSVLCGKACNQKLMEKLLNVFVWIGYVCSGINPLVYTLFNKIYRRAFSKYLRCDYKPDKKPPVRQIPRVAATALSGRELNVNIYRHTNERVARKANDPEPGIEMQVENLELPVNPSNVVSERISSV
Nature of the assay: Binding affinity towards rat 5-hydroxytryptamine 1C receptor using [3H]mesulergine as radioligand expressed in 293 cells. It counts as cell-based. As to conditions: HEK293. The method in brief: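 Cloned rat 5-HT1C receptor expressed in 293 cells, labelled with [3H]mesulergine. Values are means ± SEM of n = 3 determinations.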

Assay [2] can be described thus: Selectivity ratio is Ki value of 5-HT2 receptor to that of 5-HT1c receptor. The method in brief: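 Ratio of Ki at 5-HT2 ([3H]ketanserin, rat frontal cortex) to Ki at 5-HT1C ([3H]mesulergine, rat clone in 293 cells). Each Ki is a mean of n = 3 determinations.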

Take `Cn1ccc2c(NC(=O)Nc3ccncc3)cccc21`: the pK1 in assay [1] stood at 7.18. For the same compound, the Selectivity in assay [2] turned out to be 45.
As for `Cn1ccc2c(NC(=O)Nc3ccccn3)cccc21`, the pK1 in assay [1] is 6.49. The Selectivity in assay [2] was above 19.
Turning to `Cn1ccc2cccc(NC(=O)Nc3ccccc3)c21`, the pK1 in assay [1] was below 5.3.
